Source: PMC5260863 (Journal of medicinal chemistry, 2016)
“And” between values parts separate entries of the source, which are not always exact repeats. Equal values may be shown once.

Columns and labels:
HEK293 lysate = HEK293 lysate inhibition assay; assay type: biochemical, human; settings: read-out: IC50 HEK293, mean of at least three experiments ± SEM
HeLa cells = experiment: HeLa EC50 analysis; assay type: cell-based, human; settings: 48 hours of treatment
MV4–11 cells [1] = experiment: MV4–11 EC50 analysis; assay type: cell-based, human
human PBMCs = experiment: Human peripheral blood mononuclear cell analysis; assay type: cell-based
HEK293 cells = experiment: HEK293 EC50 analysis; assay type: cell-based, human; settings: 48 hours of treatment
[2] = ESI-LCMS glucuronidation assay; assay type: in vitro ADME, human; settings: 12 hours at 37°C; for glucuronidation in human liver microsomes with UDP Glucuronic acid: alamethicin, ESI-LCMS
Summary of the method: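 Pooled mixed-gender human liver microsomes at 250 µg/mL in 100 mM Tris HCl, pH 7.5. Alamethicin 1 µg/mL and MgCl2 5 mM (final), rocked 15 min at 4°C for pore formation. Test compound (5 mM stock) added with UDPGA (50 mM stock) or water, rocked 12 h at 37°C. Quenched with water/acetonitrile/formic acid 47:50:3, centrifuged 15000g. Supernatant analysed by reversed-phase ESI-LCMS TIC.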

RPMI-8226 cells = experiment: Cell viability, CellTiter-Blue; assay type: cell-based, human; settings: even at mM concentrations
MV4–11 cells [3] = experiment: Western blot analysis of MV4–11 cells; assay type: cell-based, human; settings: for AcHH3 and AcHH4 at varied doses: 6 hours
Summary of the method: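 Cells were seeded at 500k cells/mL in 6-well plates and pre-incubated 24 h. They were then exposed to test compound at 100 nM for 24 h, or at varied doses for 6 h. Pellets were lysed in RIPA (Tris, NaCl, EDTA, SDS, deoxycholate, Triton X-100), sonicated, spun 15 min at 4°C, then heated in β-mercaptoethanol/LDS at 90°C. Primary antibody ran overnight at 4°C. Bands were normalized to actin, n ≥ 2.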

recombinant HDAC1 = recombinant HDAC1 (Homo sapiens, UniProt Q13547); experiment: Recombinant HDAC Vmax study; assay type: biochemical
Chain of recombinant HDAC1 (Q13547 whole entry): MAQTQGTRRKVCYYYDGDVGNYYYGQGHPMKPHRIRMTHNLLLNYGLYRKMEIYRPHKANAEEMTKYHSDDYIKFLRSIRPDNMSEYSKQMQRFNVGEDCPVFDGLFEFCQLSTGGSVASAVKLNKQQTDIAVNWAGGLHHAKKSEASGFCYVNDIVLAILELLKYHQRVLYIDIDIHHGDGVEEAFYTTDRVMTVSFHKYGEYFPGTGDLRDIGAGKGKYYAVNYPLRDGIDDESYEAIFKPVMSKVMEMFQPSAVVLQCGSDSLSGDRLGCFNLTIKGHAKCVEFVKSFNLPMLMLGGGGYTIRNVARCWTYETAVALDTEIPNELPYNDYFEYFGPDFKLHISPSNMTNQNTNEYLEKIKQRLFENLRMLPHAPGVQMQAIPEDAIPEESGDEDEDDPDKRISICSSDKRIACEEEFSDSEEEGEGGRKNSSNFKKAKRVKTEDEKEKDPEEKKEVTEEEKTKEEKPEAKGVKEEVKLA

recombinant HDAC3 = recombinant HDAC3 (Homo sapiens, UniProt O15379); experiment: Recombinant HDAC Vmax study; assay type: biochemical
Chain of recombinant HDAC3 (O15379 whole entry): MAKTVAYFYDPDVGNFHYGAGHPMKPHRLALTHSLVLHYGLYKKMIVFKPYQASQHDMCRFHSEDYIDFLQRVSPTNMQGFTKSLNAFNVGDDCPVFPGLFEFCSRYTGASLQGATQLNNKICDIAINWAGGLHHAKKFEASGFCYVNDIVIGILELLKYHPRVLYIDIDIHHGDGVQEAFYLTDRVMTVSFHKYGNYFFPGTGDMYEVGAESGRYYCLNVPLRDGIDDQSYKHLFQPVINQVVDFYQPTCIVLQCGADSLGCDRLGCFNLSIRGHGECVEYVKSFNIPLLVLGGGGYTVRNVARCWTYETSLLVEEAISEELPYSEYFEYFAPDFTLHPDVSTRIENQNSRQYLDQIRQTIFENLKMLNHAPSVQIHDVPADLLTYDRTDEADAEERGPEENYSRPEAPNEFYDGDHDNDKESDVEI
Chain of recombinant HDAC3 (Q9Y618 395-489 partner limits assumed): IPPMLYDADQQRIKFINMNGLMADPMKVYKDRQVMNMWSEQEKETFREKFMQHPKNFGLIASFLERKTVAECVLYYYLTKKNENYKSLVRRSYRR

With `O=C(NCc1ccc(C(=O)NNCCC(F)(F)F)cc1)c1ccccc1` [2f, N-(4-(2-(3,3,3-trifluoropropyl)hydrazine-1-carbonyl)benzyl)benzamide] the IC50 (HEK293 lysate) was 1.23 ± 0.137 µM.
For `CCCNNC(=O)c1ccc(CNC(=O)/C=C/c2ccccc2)cc1` [3b, N-(4-(2-propylhydrazine-1-carbonyl)benzyl)cinnamamide], the “killing of HeLa cells” value (HeLa cells) was “Neither 1l, 2d, nor 3b display effective killing of this solid tumor cell line”, the “decrease in EC50 in MV4–11 cells compared to 2d” value (MV4–11 cells [1]; vs 2d) was roughly 2.5 fold and the “toxicity toward PBMCs compared to panobinostat” value (human PBMCs; 24 hours treatment) was “superior toxicity (less PBMC killing) than panobinostat”. For the same compound, the “killing of HEK293 cells” value (HEK293 cells) was “Neither 11, 2d, nor 3b display effective killing of this solid tumor cell line”, the “glucuronidation in human liver microsomes with UDP Glucuronic acid” value [2] was “not readily glucuronidated” and the “kill curve against RPMI-8226” value (RPMI-8226 cells) was “incomplete kill curves”. The “upregulation of Acetylated Histones H3 and H4 (AcHH3/AcHH4)” value (“upregulation … (AcHH3/AcHH4)” below) (MV4–11 cells [3]; 100 nM, 24 hours) was “higher upregulation of Acetylated Histones H3 and H4 (AcHH3/AcHH4) than vorinostat and entinostat” and the “AcHH3 and AcHH4 at varied doses” value (MV4–11 cells [3]) was “dose-dependent increase in AcHH3 and AcHH4”.
`CCCCNNC(=O)c1cccnc1` [1d, N’-butylnicotinohydrazide] showed an IC50 (HEK293 lysate) of 4.68 ± 0.909 µM.
In the case of `CCCCNNC(=O)c1cccc2ccccc12` [1j, N’-butyl-1-napthohydrazide], the IC50 (HEK293 lysate) is reported as greater than 10 µM.
`CCNNC(=O)c1ccc(CNC(=O)/C=C/c2ccccc2)cc1` [3a, N-(4-(2-ethylhydrazine-1-carbonyl)benzyl)cinnamide] showed an IC50 (HEK293 lysate) of 0.171 ± 0.0342 µM.
In the case of `CCCCCNNC(=O)c1ccc(CNC(=O)/C=C/c2ccccc2)cc1` [3d, N-(4-(2-pentylhydrazine-1-carbonyl)benzyl)cinnamide], the IC50 (HEK293 lysate) is reported as 0.691 ± 0.0547 µM.
For `CCCNNC(=O)c1ccc(CNC(=O)c2ccccc2)cc1` [2d, N-(4-(2-propylhydrazine-1-carbonyl)benzyl)benzamide], the “killing of HeLa cells” value (HeLa cells) was “Neither 1l, 2d, nor 3b display effective killing of this solid tumor cell line”, the “toxicity toward PBMCs compared to panobinostat” value (human PBMCs; 24 hours treatment) was “superior toxicity (less PBMC killing) than panobinostat” and the “less toxicity toward PBMCs than 3b” value (human PBMCs; vs 3b, until the high micromolar range) was 10 fold and ~ 10 fold. The “killing of HEK293 cells” value (HEK293 cells) was “Neither 11, 2d, nor 3b display effective killing of this solid tumor cell line”, the “metabolites in human liver microsomes” value ([2]; with and without UDPGA, no NADPH added) was “Neither vessel contained any detectable metabolites other than parent compound” and the “mode of inhibition, HDAC1 (Lineweaver-Burke plot)” value (recombinant HDAC1) was “mixed inhibition”. For the same compound, the “upregulation … (AcHH3/AcHH4)” value (MV4–11 cells [3]; 100 nM, 24 hours) was “higher upregulation of Acetylated Histones H3 and H4 (AcHH3/AcHH4) than vorinostat and entinostat” and the “AcHH3 and AcHH4 at varied doses” value (MV4–11 cells [3]) was “dose-dependent increase in AcHH3 and AcHH4”.
For `O=C(CCCCCCC(=O)Nc1ccccc1)NO` [vorinostat, reference compound], the “glucuronidation in human liver microsomes with UDP Glucuronic acid” value [2] was “presence of the o-glucuronidated metabolite”, the “mode of inhibition, HDAC1 (Lineweaver-Burke plot)” value (recombinant HDAC1) was “competitive inhibition” and the “mode of inhibition, HDAC3 (Lineweaver-Burke plot)” value (recombinant HDAC3) was “competitive inhibition”.
Work on `CCCCCCNNC(=O)c1ccc(CNC(=O)c2ccccc2)cc1` [2j, N-(4-(2-hexylhydrazine-1-carbonyl)benzyl)benzamide] yielded an IC50 (HEK293 lysate) of 0.55 ± 0.134 µM.
`CCCCNNC(=O)/C=C/c1ccccc1` [1i, N’-butylcinnamohydrazide] showed an IC50 (HEK293 lysate) of 1.44 ± 0.0861 µM.
`CCCCCCNNC(=O)c1ccc(CNC(=O)/C=C/c2ccccc2)cc1` [3e, N-(4-(2-hexylhydrazine-1-carbonyl)benzyl)cinnamamide] showed an IC50 (HEK293 lysate) of 1.72 ± 0.139 µM.
With `CCCCNNC(=O)c1ccc(CNC(=O)c2ccccc2)cc1` [1l, N-(4-(2-butylhydrazine-1-carbonyl)benzyl)benzamide] the “killing of HeLa cells” value (HeLa cells) was “Neither 1l, 2d, nor 3b display effective killing of this solid tumor cell line”, the “killing of HEK293 cells” value (HEK293 cells) was “Neither 11, 2d, nor 3b display effective killing of this solid tumor cell line” and the “upregulation … (AcHH3/AcHH4)” value (MV4–11 cells [3]; 100 nM, 24 hours) was “higher upregulation of Acetylated Histones H3 and H4 (AcHH3/AcHH4) than vorinostat and entinostat”. For the same compound, the “AcHH3 and AcHH4 at varied doses” value (MV4–11 cells [3]) was “dose-dependent increase in AcHH3 and AcHH4”.
With `CCCCNNC(=O)c1ccc(OC)cc1` [1a, N’-butyl-4-methoxybenzohydrazide] the IC50 (HEK293 lysate) was 0.727 ± 0.0108 µM.
In the case of `CCCCNNC(=O)c1cc2ccccc2o1` [1b, N’-butylbenzofuran-2-carbohydrazide], the IC50 (HEK293 lysate) is reported as 1.69 ± 0.0381 µM.
`CC(C)NNC(=O)c1ccc(CNC(=O)c2ccccc2)cc1` [2b, N-(4-(2-isopropylhydrazine-1-carbonyl)benzyl)benzamide] showed an IC50 (HEK293 lysate) greater than 10 µM.
For `CCCCNNC(=O)c1ccc(Oc2ccccc2)cc1` [1c, N’-butyl-4-phenoxybenzohydrazide], the IC50 (HEK293 lysate) was 1.69 ± 0.298 µM.
`CCNNC(=O)c1ccc(CNC(=O)c2ccccc2)cc1` [2l, N-(4-(2-ethylhydrazine-1-carbonyl)benzyl)benzamide] showed an IC50 (HEK293 lysate) of 0.427 ± 0.111 µM.
With `CCCCCCCCCCNNC(=O)c1ccc(CNC(=O)c2ccccc2)cc1` [2k, N-(4-(2-decylhydrazine-1-carbonyl)benzyl)benzamide] the IC50 (HEK293 lysate) was greater than 10 µM.
For `O=C(NCc1ccc(C(=O)NNCC2CC2)cc1)c1ccccc1` [2g, N-(4-(2-(cyclopropylmethyl)hydrazine-1-carbonyl)benzyl)benzamide], the IC50 (HEK293 lysate) was 1.62 ± 0.196 µM.
`C/C=C/CNNC(=O)c1ccc(CNC(=O)c2ccccc2)cc1` [2a, (E)-N-(4-(2-(but-2-en-1-yl)hydrazine-1-carbonyl)benzyl)benzamide] showed an IC50 (HEK293 lysate) greater than 10 µM.
In the case of `CCCCNNC(=O)c1cccs1` [1f, N’-butylthiophene-2-carbohydrazide], the IC50 (HEK293 lysate) is reported as 3.46 ± 0.669 µM.
With `CCCCCCCNNC(=O)c1ccc(CNC(=O)c2ccccc2)cc1` [2h, N-(4-(2-heptylhydrazine-1-carbonyl)benzyl)benzamide] the IC50 (HEK293 lysate) was 2.16 ± 0.896 µM.
Work on `CCCCCCCCNNC(=O)c1ccc(CNC(=O)c2ccccc2)cc1` [2i, N-(4-(2-octylhydrazine-1-carbonyl)benzyl)benzamide] yielded an IC50 (HEK293 lysate) greater than 10 µM.
In the case of `CCCCNNC(=O)CCc1ccccc1` [1h, N’-butyl-3-phenylpropanehydrazide], the IC50 (HEK293 lysate) is reported as greater than 10 µM.
In the case of `CC/C=N/NC(=O)c1ccc(CNC(=O)c2ccccc2)cc1` [2c, (E)-N-(4-(2-propylidenehydrazine-1-carbonyl)benzyl)benzamide], the IC50 (HEK293 lysate) is reported as greater than 10 µM, the “activity against MV4–11 cells” value (MV4–11 cells [1]; doses as high as 250 µM, negative control) is reported as “no appreciable activity” and the “upregulation … (AcHH3/AcHH4)” value (MV4–11 cells [3]; 100 nM, 24 hours) is reported as “no appreciable ability to increase acetylation of histones H3 and H4”.
In the case of `Cc1[nH]c2ccccc2c1CCNCc1ccc(/C=C/C(=O)NO)cc1` [Panobinostat, panobinostat, reference compound], the “concentration at which toxicity toward PBMCs is displayed” value (human PBMCs; 24 hours treatment) is reported as 10 nM and the “Acetylated Tubulin (AcTub) levels” value (MV4–11 cells [3]; 100 nM, 24 hours, marker of HDAC6 inhibition) is reported as “the only inhibitor to raise Acetylated Tubulin (AcTub) levels at this concentration”.
With `CCCCNNC(=O)c1ccco1` [1g, N’-butylfuran-2-carbohydrazide] the IC50 (HEK293 lysate) was greater than 10 µM.
For `O=C(NCc1ccc(C(=O)NNCC2CCC2)cc1)c1ccccc1` [2m, N-(4-(2-(cyclobutylmethyl)hydrazine-1-carbonyl)benzyl)benzamide], the IC50 (HEK293 lysate) was 1.88 ± 0.212 µM.
